The values that follow come from ChEMBL document CHEMBL4732102, “Sustainable, three-component, one-pot procedure to obtain active anti-flavivirus agents” (Eur J Med Chem, 2021).

Activity calls are given as the source filed them. The rule behind the calls is not given here.

As a reminder, the inhibition is the drop in the measured response relative to a control, in per cent. Broadly, the IC50 is the concentration that inhibits the measured activity by half. A word on the CC50: it is the concentration at which the toxic effect on the cells reaches its halfway point. Broadly, the EC50 is the concentration needed to bring the measured effect to its halfway point.

The subject of the first data set is dengue virus type 2. In words: Inhibition of Dengue virus 2 full length NS5 RNA-dependent RNA polymerase assessed as reduction in de novo initiation activity at 30 uM incubated for 1 hr relative to control.
Details: not given
The procedure, abridged:
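De novo initiation assay: 100 nM full-length DENV-2 NS5 with 100 nM in vitro transcribed DENV-2 5'UTR-3'UTR RNA, 20 µM each of ATP, GTP and UTP, and 5 µM Atto-CTP. Buffer Tris-HCl pH 7.5 with KCl, 1 mM MgCl2, 0.3 mM MnCl2, Triton X-100 and 10 µM cysteine. Compound at 30 µM; 1 h at 37 °C. Read-out by alkaline phosphatase-released AttoPhos fluorescence (422/566 nm).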
As for `O=C(O)CC(NC(=O)c1cc(-c2ccccc2)c(=O)n2c1sc1ccc(OC3CCCCC3)cc12)c1ccccc1` (racemic), the inhibition is 79.3%.
Take `O=C(O)C1CCN(C(=O)c2cc(-c3ccccc3)c(=O)n3c2sc2ccc(OC4CCCCC4)cc23)C1` (racemic): the inhibition worked out at 11%.
Regarding `CC(C)C(CC(=O)O)NC(=O)c1cc(-c2ccccc2)c(=O)n2c1sc1ccc(OC3CCCCC3)cc12` (racemic), the inhibition was found to be 75%.
On the same count and under the same terms, next, `CC(CC(=O)O)NC(=O)c1cc(-c2ccccc2)c(=O)n2c1sc1ccc(OC3CCCCC3)cc12` (racemic): 22.7%; `O=C(O)C1CCCN(C(=O)c2cc(-c3ccccc3)c(=O)n3c2sc2ccc(OC4CCCCC4)cc23)C1` (racemic): “inactive”.

A further data set deals with dengue virus type 2. In words: Inhibition of Dengue virus 2 full length NS5 RNA-dependent RNA polymerase assessed as reduction in elongation activity at 30 uM incubated for 1 hr relative to control.
Details: not given
Summed up: (§1)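 Elongation (primer-dependent) assay: 100 nM full-length DENV-2 NS5, 100 nM U30-3'UTR template and 3 µM Atto-ATP in 50 mM Tris-HCl pH 7.5, 10 mM KCl, 0.5 mM MnCl2, Triton and 10 µM cysteine. Run 1 h at 37 °C; stopped with alkaline phosphatase and AttoPhos fluorescence read at 422/566 nm. Single point at 30 µM; IC50 is average ± SE of one experiment in duplicate.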
`O=C(O)CC(NC(=O)c1cc(-c2ccccc2)c(=O)n2c1sc1ccc(OC3CCCCC3)cc12)c1ccccc1` (racemic): the inhibition was determined as 96.2%.
Consider `O=C(O)C1CCN(C(=O)c2cc(-c3ccccc3)c(=O)n3c2sc2ccc(OC4CCCCC4)cc23)C1` (racemic), for which the inhibition stood at 64.6%.
As to `CC(C)C(CC(=O)O)NC(=O)c1cc(-c2ccccc2)c(=O)n2c1sc1ccc(OC3CCCCC3)cc12` (racemic), the inhibition was 92.8%.
On to `CC(CC(=O)O)NC(=O)c1cc(-c2ccccc2)c(=O)n2c1sc1ccc(OC3CCCCC3)cc12` (racemic), for which the inhibition amounted to 69.3%.
With `O=C(O)C1CCCN(C(=O)c2cc(-c3ccccc3)c(=O)n3c2sc2ccc(OC4CCCCC4)cc23)C1` (racemic), the inhibition is 64.9%.

System in another data set: not listed separately
In words: Inhibition of Dengue virus 2 full length NS5 RNA-dependent RNA polymerase assessed as reduction in elongation activity incubated for 1 hr. Also noted: species or system dengue virus type 2.
Details: not given
Summed up: as §1
For the molecule `O=C(O)C1CCN(C(=O)c2cc(-c3ccccc3)c(=O)n3c2sc2ccc(OC4CCCCC4)cc23)C1` (racemic), the IC50 entry is “Not Active”.
Regarding `CC(CC(=O)O)NC(=O)c1cc(-c2ccccc2)c(=O)n2c1sc1ccc(OC3CCCCC3)cc12` (racemic), the IC50 result is listed as “Not Active”.
For the molecule `O=C(O)C1CCCN(C(=O)c2cc(-c3ccccc3)c(=O)n3c2sc2ccc(OC4CCCCC4)cc23)C1` (racemic), the IC50 result is listed as “Not Active”.

Still in this data set, the particulars now being: read-out: IC50.
As for `O=C(O)CC(NC(=O)c1cc(-c2ccccc2)c(=O)n2c1sc1ccc(OC3CCCCC3)cc12)c1ccccc1` (racemic), the IC50 came out at 10.4 µM.
Same read-out and setting: as for `CC(C)C(CC(=O)O)NC(=O)c1cc(-c2ccccc2)c(=O)n2c1sc1ccc(OC3CCCCC3)cc12` (racemic), the figure is 22.1 µM.

System in another data set: not listed separately
In words: (§2) Cytotoxicity against human Huh-7 cells assessed as reduction in cell viability incubated for 48 hrs by celltiter glo luminescent assay. The following applies: Huh-7 cells. The format is cell-based. The procedure, abridged: (§3)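 Huh-7 cells (2 × 10^4 seeded, DMEM with 10% FBS) exposed to compound for 48 h at 37 °C. Viability read by CellTiter-Glo luminescence as percent of untreated control. CC50 derived from the viability curve.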
Background: In ATP-based viability assays light output follows the ATP content of the culture.
Consider `O=C(O)CC(NC(=O)c1cc(-c2ccccc2)c(=O)n2c1sc1ccc(OC3CCCCC3)cc12)c1ccccc1` (racemic), for which the CC50 at 48 h is 100 µM.
With `O=C(O)C1CCN(C(=O)c2cc(-c3ccccc3)c(=O)n3c2sc2ccc(OC4CCCCC4)cc23)C1` (racemic), the CC50 at 48 h is greater than 100 µM.
Same read-out and setting: as for `CC(C)C(CC(=O)O)NC(=O)c1cc(-c2ccccc2)c(=O)n2c1sc1ccc(OC3CCCCC3)cc12` (racemic), the figure is 100 µM.

A further data set concerns Huh-7. The data set is described as §2. The format is cell-based. The following applies: huh-7, 48 h. Summed up:
as §3
As to `CC(CC(=O)O)NC(=O)c1cc(-c2ccccc2)c(=O)n2c1sc1ccc(OC3CCCCC3)cc12` (racemic), the CC50 result was “Not Active”.
Consider `O=C(O)C1CCCN(C(=O)c2cc(-c3ccccc3)c(=O)n3c2sc2ccc(OC4CCCCC4)cc23)C1` (racemic), for which the CC50 entry is recorded as “Not Active”.

Another data set deals with dengue virus type 2. In words: Antiviral activity against dengue virus 2 EDEN 3295 infected in human Huh-7 cells assessed as reduction in virus replication incubated for 48 hrs by plaque reduction assay. The class given is functional, organism-based. Particulars: EDEN 3295, Huh-7, 48 h. The procedure, abridged: (§4)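 Huh-7 cells (1 × 10^5 seeded) infected 1 h at 37 °C with ZIKV H/PF/2013 at MOI 0.5 or DENV-2 EDEN3295 at MOI 0.3. Dose–response treatment from 0.01 to 100 µM followed, 24 h for ZIKV and 48 h for DENV-2. Supernatant titre measured by BHK-21 plaque assay. EC50 taken from a sigmoidal fit of titre versus concentration; average ± SE of one experiment in duplicate.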
In general terms: In a plaque reduction assay, fewer plaques than in the control indicate reduced infectivity or spread.
For the molecule `O=C(O)CC(NC(=O)c1cc(-c2ccccc2)c(=O)n2c1sc1ccc(OC3CCCCC3)cc12)c1ccccc1` (racemic), the half-maximal effective concentration (EC50) came out at 1.2 µM.
Take `O=C(O)C1CCN(C(=O)c2cc(-c3ccccc3)c(=O)n3c2sc2ccc(OC4CCCCC4)cc23)C1` (racemic): the EC50 amounted to 6.4 µM.
`CC(C)C(CC(=O)O)NC(=O)c1cc(-c2ccccc2)c(=O)n2c1sc1ccc(OC3CCCCC3)cc12` (racemic): the EC50 worked out at 8.4 µM.

For a further data set, the system named is dengue virus type 2. In words: Antiviral activity against dengue virus 2 EDEN 3295 infected in human Huh-7 cells assessed as reduction in virus replication at 10 uM incubated for 48 hrs by plaque reduction assay relative to control. The format is functional. More on the design: scale not given: the % may be the effect or the level left.
Details: not given
The procedure, abridged: (§5)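 Huh-7 cells (1 × 10^5 seeded) infected 1 h at 37 °C with DENV-2 EDEN3295 (MOI 0.3) or ZIKV H/PF/2013 (MOI 0.5). Infected cells then treated at a single 10 µM concentration, 24 h for ZIKV and 48 h for DENV-2. Clarified supernatant titred by BHK-21 plaque assay. Viral titre reduction expressed as percent inhibition.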
As to `CC(CC(=O)O)NC(=O)c1cc(-c2ccccc2)c(=O)n2c1sc1ccc(OC3CCCCC3)cc12` (racemic), the Activity stood at 68.1%.
As for `O=C(O)C1CCCN(C(=O)c2cc(-c3ccccc3)c(=O)n3c2sc2ccc(OC4CCCCC4)cc23)C1` (racemic), the Activity was 65.3%.

The next data set deals with Zika virus. In words: Antiviral activity against Zika virus H/PF/2013 infected in human Huh-7 cells assessed as reduction in virus replication incubated for 24 hrs by plaque reduction assay. The class given is functional, organism-based. The following applies: H/PF/2013, Huh-7, 24 h. The procedure, abridged:
as §4
As for `O=C(O)CC(NC(=O)c1cc(-c2ccccc2)c(=O)n2c1sc1ccc(OC3CCCCC3)cc12)c1ccccc1` (racemic), the EC50 amounted to 5 µM.
On to `O=C(O)C1CCN(C(=O)c2cc(-c3ccccc3)c(=O)n3c2sc2ccc(OC4CCCCC4)cc23)C1` (racemic), for which the EC50 stood at 8.2 µM.

In another data set the test system is Zika virus. In words: Antiviral activity against Zika virus H/PF/2013 infected in human Huh-7 cells assessed as reduction in virus replication at 10 uM incubated for 24 hrs by plaque reduction assay relative to control. Also noted: scale not given: the % may be the effect or the level left. The format is functional.
Details: not given
Summed up: as §5
Turning to `CC(C)C(CC(=O)O)NC(=O)c1cc(-c2ccccc2)c(=O)n2c1sc1ccc(OC3CCCCC3)cc12` (racemic), the Activity stood at 47.4%.
In the case of `CC(CC(=O)O)NC(=O)c1cc(-c2ccccc2)c(=O)n2c1sc1ccc(OC3CCCCC3)cc12` (racemic), the Activity came to 29%.
Turning to `O=C(O)C1CCCN(C(=O)c2cc(-c3ccccc3)c(=O)n3c2sc2ccc(OC4CCCCC4)cc23)C1` (racemic), the Activity worked out at 26.3%.

System in the next data set: not listed separately
In words: Selectivity index, ratio of CC50 for human Huh-7 cells to EC50 for dengue virus 2 EDEN 3295 infected in human Huh-7 cells. The format is toxicity, cell-based. Particulars: read-out: Ratio CC50/EC50.
For the molecule `C#C[C@@]1(O)[C@H](O)[C@@H](CO)O[C@H]1n1ccc2c(N)ncnc21`, the selectivity ratio amounted to 100.
Same read-out and setting: as for `O=C(O)CC(NC(=O)c1cc(-c2ccccc2)c(=O)n2c1sc1ccc(OC3CCCCC3)cc12)c1ccccc1` (racemic), the figure is 83; as for `O=C(O)C1CCN(C(=O)c2cc(-c3ccccc3)c(=O)n3c2sc2ccc(OC4CCCCC4)cc23)C1` (racemic), greater than 15.6.
Consider `CC(C)C(CC(=O)O)NC(=O)c1cc(-c2ccccc2)c(=O)n2c1sc1ccc(OC3CCCCC3)cc12` (racemic), for which the selectivity ratio is 12.

System in the next data set: not listed separately
In words: Selectivity index, ratio of CC50 for human Huh-7 cells to EC50 for Zika virus H/PF/2013 infected in human Huh-7 cells. The class given is toxicity, cell-based. Particulars: read-out: Ratio CC50/EC50.
On to `C#C[C@@]1(O)[C@H](O)[C@@H](CO)O[C@H]1n1ccc2c(N)ncnc21`, for which the selectivity ratio is greater than 100.
Regarding `O=C(O)CC(NC(=O)c1cc(-c2ccccc2)c(=O)n2c1sc1ccc(OC3CCCCC3)cc12)c1ccccc1` (racemic), the selectivity ratio was 20.
Still for that read-out and setting: next, `O=C(O)C1CCN(C(=O)c2cc(-c3ccccc3)c(=O)n3c2sc2ccc(OC4CCCCC4)cc23)C1` (racemic): greater than 12.2.
